In ChEMBL document CHEMBL4138263, “Taburnaemines A-I, Cytotoxic Vobasinyl-Iboga-Type Bisindole Alkaloids from Tabernaemontana corymbosa” (J Nat Prod, 2018):

Key:
Type in all cases: functional, cell-based
MDA-MB-231 = assay: Antiproliferative activity against human MDA-MB-231 cells after 72 hrs by sulforhodamine B assay; conditions: MDA-MB-231, 72 h
How it was run: (§1)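 Cells grown in RPMI-1640 with 2 mM L-glutamine, 25 mM HEPES, 10% FBS, streptomycin and penicillin; seeded at 4000–12 000 cells per well and exposed to compounds for 72 h. Fixed in 10% trichloroacetic acid, stained with 0.04% SRB, bound dye dissolved in 10 mM Tris base, absorbance read at 515 nm. IC50 from at least three independent experiments run in duplicate.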

A549 = assay: Antiproliferative activity against human A549 cells after 72 hrs by sulforhodamine B assay; conditions: A549, 72 h; how it was run: as §1
[1] = Antiproliferative activity against human KBVIN cells after 72 hrs by sulforhodamine B assay; how it was run: as §1
KB = assay: Antiproliferative activity against human KB cells after 72 hrs by sulforhodamine B assay; how it was run: as §1
MCF7 = assay: Antiproliferative activity against human MCF7 cells after 72 hrs by sulforhodamine B assay; conditions: MCF7, 72 h; how it was run: as §1

SMILES | IC50 (MDA-MB-231) [µM] | IC50 (A549) [µM] | IC50 (KB) [µM] | IC50 (MCF7) [µM] | IC50 [1] [µM]
C/C=C1/CN(C)[C@H]2Cc3c([nH]c4ccccc34)[C@H](c3c(OC)ccc4c5c([nH]c34)[C@]3(C(=O)OC)C[C@@H]4C[C@H](CC)[C@@H]3N(CC5)C4)C[C@H]1[C@@]2(CO)C(=O)OC | 4.8 | 3.5 | 4.3 | 4.8 | 4.7
C/C=C1/CN(C)[C@H]2Cc3c([nH]c4ccccc34)[C@H](c3cc4c5c([nH]c4cc3OC)[C@]3(C(=O)OC)C[C@@H]4C[C@H](CC)[C@@H]3N(CC5)[C@@H]4CC(C)=O)C[C@H]1[C@]2(CO)C(=O)OC | 4.8 | 5.6 | 5 | 6.1 | 5.1
CC[C@H]1C[C@@H]2C[C@@]3(C(=O)OC)c4[nH]c5c([C@@H]6C[C@H]7[C@@]8(C(=O)OC)CO[C@H](N(C)[C@H]8Cc8c6[nH]c6ccccc86)[C@]76O[C@@H]6C)c(OC)ccc5c4CCN([C@@H]2CC(C)=O)[C@@H]13 | > 10 | > 10 | > 10 | > 10 | > 10
CC[C@H]1C[C@@H]2C[C@@]3(C(=O)OC)c4[nH]c5c([C@@H]6C[C@H]7[C@@]8(C(=O)OC)CO[C@H](N(C)[C@H]8Cc8c6[nH]c6ccccc86)[C@@]76O[C@H]6C)c(OC)ccc5c4CCN([C@@H]2CC(C)=O)[C@@H]13 | 7.7 | 8.6 | 7.4 | > 10 | 6.6
C/C=C1/CN2COC[C@]3(C(=O)OC)[C@@H]1C[C@@H](c1c(OC)ccc4c1N=C1[C@]5(C(=O)OC)C[C@H]6C[C@H](CC)[C@@H]5N(CC[C@]14O)C6)c1[nH]c4ccccc4c1C[C@H]23 | 8.2 | 4.9 | 4.5 | 6.5 | 4.7
CC[C@H]1C[C@@H]2C[C@@]3(C(=O)OC)c4[nH]c5c([C@@H]6C[C@H]7[C@@]8(C(=O)OC)CO[C@H](N(C)[C@H]8Cc8c6[nH]c6ccccc86)[C@@]76O[C@H]6C)c(OC)ccc5c4CCN(C2=O)[C@@H]13 | 8.2 | 5.9 | 5.7 | 8.3 | 5.8
C/C=C1/CN2COC[C@]3(C(=O)OC)[C@@H]1C[C@@H](c1c(OC)ccc4c5c([nH]c14)[C@]1(C(=O)OC)C[C@H]4C[C@H](CC)[C@@H]1N(CC5)[C@@H]4CO)c1[nH]c4ccccc4c1C[C@H]23 | 5.1 | 4.7 | 4.8 | 6 | 4.9
C/C=C1/CN(C)[C@H]2Cc3c([nH]c4ccccc34)[C@H](c3cc4[nH]c5c(c4cc3OC)CCN3C[C@H]4C[C@H](CC)[C@H]3[C@H]5C4)C[C@H]1[C@@H]2C(=O)OC | 4.5 | 4.3 | 4.8 | 4.7 | 4.4
C/C=C1/CN(C)[C@H]2Cc3c([nH]c4ccccc34)[C@H](c3c(OC)ccc4c5c([nH]c34)[C@]3(C(=O)OC)C[C@H]4C[C@H](CC)[C@@H]3N(CC5)C4)C[C@H]1[C@]2(CO)C(=O)OC | 4.8 | 4.5 | 4.2 | 5.3 | 4.1
C/C=C1/CN(C)[C@H]2Cc3c([nH]c4ccccc34)[C@H](c3c(OC)ccc4c5c([nH]c34)[C@]3(C(=O)OC)C[C@H]4C[C@H](CC)[C@@H]3N3C[C@@H]5O[C@H]43)C[C@H]1[C@]2(CO)C(=O)OC | 4.8 | 5.3 | 4.8 | 5.6 | 4.7
C/C=C1/CN(C)[C@H]2Cc3c([nH]c4ccccc34)C(c3c(OC)ccc4c5c([nH]c34)[C@]3(C(=O)OC)C[C@@H]4C[C@H](CC)[C@@H]3N(CC5)C4)C[C@H]1[C@@H]2C(=O)OC (stereo not given in full) | 5.2 | 4.4 | 5 | 5.6 | 4.1
C/C=C1/CN(C)[C@H]2Cc3c([nH]c4ccccc34)[C@H](c3ccc4[nH]c5c(c4c3)CCN3C[C@@H]4C[C@H](CC)[C@H]3[C@@]5(C(=O)OC)C4)C[C@H]1[C@]2(CO)C(=O)OC | 5.2 | 9.8 | 6.7 | > 10 | 8.3
CC[C@H]1C[C@H]2CN3CC[C@@]4(O)C(=Nc5cc(OC)c([C@@H]6C[C@H]7[C@@]8(C(=O)OC)CO[C@H](N(C)[C@H]8Cc8c6[nH]c6ccccc86)[C@@]76O[C@H]6C)cc54)[C@](C(=O)OC)(C2)[C@H]13 | 4.5 | 4.3 | 4.7 | 4.6 | 4.8

Continued by falling IC50 (MDA-MB-231), values first:

IC50 (MDA-MB-231) [µM] | IC50 (A549) [µM] | IC50 (KB) [µM] | IC50 (MCF7) [µM] | SMILES | IC50 [1] [µM]
4.5 | 4.3 | 4.3 | 4.8 | C/C=C1/CN2COC[C@@]3(C(=O)OC)[C@@H]1C[C@@H](c1cc4c5c([nH]c4cc1OC)[C@]1(C(=O)OC)C[C@@H]4C[C@H](CC)[C@@H]1N(CC5)C4)c1[nH]c4ccccc4c1C[C@H]23 | 4.4
4.5 | 4.3 | 4.5 | 4.9 | C/C=C1/CN(C)[C@H]2Cc3c([nH]c4ccccc34)[C@H](c3c(OC)ccc4c5c([nH]c34)[C@]3(C(=O)OC)C[C@H]4C[C@H](CC)[C@@H]3N(CC5)[C@@H]4CO)C[C@H]1[C@]2(CO)C(=O)OC | 4.9
3.2 | 4.4 | 4.6 | 4.4 | C/C=C1/CN(C)[C@H]2Cc3c([nH]c4ccccc34)[C@H](c3cc4c5c([nH]c4cc3OC)[C@]3(C(=O)OC)C[C@@H]4C[C@H](CC)[C@@H]3N(CC5)[C@@H]4CC(C)=O)C[C@H]1[C@@]2(CO)C(=O)OC | 4.4
2.8 | 3.1 | 2.7 | 3 | C/C=C1/CN(C)[C@H]2Cc3c([nH]c4ccccc34)[C@H](c3cc4c(cc3OC)N=C3[C@]5(C(=O)OC)C[C@H]6C[C@H](CC)[C@@H]5N(CC[C@@]34O)C6)C[C@H]1[C@]2(CO)C(=O)OC | 2.6
0.032 | 0.023 | 0.0044 | 0.0073 | CC[C@]1(O)C[C@@H]2CN(CCc3c([nH]c4ccccc34)[C@@](C(=O)OC)(c3cc4c(cc3OC)N(C)[C@H]3[C@@](O)(C(=O)OC)[C@H](OC(C)=O)[C@]5(CC)C=CCN6CC[C@]43[C@@H]65)C2)C1 [VINBLASTINE] | 2.48
0.007 | 0.0045 | 0.0036 | 0.0088 | CC(=O)O[C@H]1C(=O)[C@@]2(C)[C@H]([C@H](OC(=O)c3ccccc3)[C@]3(O)C[C@H](OC(=O)[C@H](O)[C@@H](NC(=O)c4ccccc4)c4ccccc4)C(C)=C1C3(C)C)[C@]1(OC(C)=O)CO[C@@H]1C[C@@H]2O [PACLITAXEL] | 2.36
